Test results as given in ChEMBL document CHEMBL1152545, “Fluorinated indazoles as novel selective inhibitors of nitric oxide synthase (NOS): synthesis and biological evaluation” (Bioorg Med Chem, 2009).
pIC50: −log10 of the molar value.

Experiments:
[1] = target: Nitric oxide synthase, inducible (Rattus norvegicus) (UniProt Q06518); test: Inhibition of Wistar rat NOS2 assessed as L-[3H]citrulline formation at 1 mM by liquid scintillation counting relative to control in presence of EDTA
Procedure, shortened: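 NOS-II source: lung homogenate (0.1 g/mL, Tris/DTT/protease inhibitors, pH 7.6, 2500g supernatant) from male Wistar rats 6 h after iv LPS 10 mg/kg in saline. 10 µL sample incubated 30 min at 37 °C with 10 µM L-arginine plus 40 nM L-3H-arginine, H4-biopterin, FAD, CaCl2, 10 mM EDTA; NADPH started reaction. Compound 1 mM; three experiments in triplicate; mean ± SEM.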

Nitric oxide synthase 1 [2] = target: T1, Nitric oxide synthase 1 (Homo sapiens, UniProt P29475); test: Inhibition of NOS1
T1 sequence (P29475 whole entry): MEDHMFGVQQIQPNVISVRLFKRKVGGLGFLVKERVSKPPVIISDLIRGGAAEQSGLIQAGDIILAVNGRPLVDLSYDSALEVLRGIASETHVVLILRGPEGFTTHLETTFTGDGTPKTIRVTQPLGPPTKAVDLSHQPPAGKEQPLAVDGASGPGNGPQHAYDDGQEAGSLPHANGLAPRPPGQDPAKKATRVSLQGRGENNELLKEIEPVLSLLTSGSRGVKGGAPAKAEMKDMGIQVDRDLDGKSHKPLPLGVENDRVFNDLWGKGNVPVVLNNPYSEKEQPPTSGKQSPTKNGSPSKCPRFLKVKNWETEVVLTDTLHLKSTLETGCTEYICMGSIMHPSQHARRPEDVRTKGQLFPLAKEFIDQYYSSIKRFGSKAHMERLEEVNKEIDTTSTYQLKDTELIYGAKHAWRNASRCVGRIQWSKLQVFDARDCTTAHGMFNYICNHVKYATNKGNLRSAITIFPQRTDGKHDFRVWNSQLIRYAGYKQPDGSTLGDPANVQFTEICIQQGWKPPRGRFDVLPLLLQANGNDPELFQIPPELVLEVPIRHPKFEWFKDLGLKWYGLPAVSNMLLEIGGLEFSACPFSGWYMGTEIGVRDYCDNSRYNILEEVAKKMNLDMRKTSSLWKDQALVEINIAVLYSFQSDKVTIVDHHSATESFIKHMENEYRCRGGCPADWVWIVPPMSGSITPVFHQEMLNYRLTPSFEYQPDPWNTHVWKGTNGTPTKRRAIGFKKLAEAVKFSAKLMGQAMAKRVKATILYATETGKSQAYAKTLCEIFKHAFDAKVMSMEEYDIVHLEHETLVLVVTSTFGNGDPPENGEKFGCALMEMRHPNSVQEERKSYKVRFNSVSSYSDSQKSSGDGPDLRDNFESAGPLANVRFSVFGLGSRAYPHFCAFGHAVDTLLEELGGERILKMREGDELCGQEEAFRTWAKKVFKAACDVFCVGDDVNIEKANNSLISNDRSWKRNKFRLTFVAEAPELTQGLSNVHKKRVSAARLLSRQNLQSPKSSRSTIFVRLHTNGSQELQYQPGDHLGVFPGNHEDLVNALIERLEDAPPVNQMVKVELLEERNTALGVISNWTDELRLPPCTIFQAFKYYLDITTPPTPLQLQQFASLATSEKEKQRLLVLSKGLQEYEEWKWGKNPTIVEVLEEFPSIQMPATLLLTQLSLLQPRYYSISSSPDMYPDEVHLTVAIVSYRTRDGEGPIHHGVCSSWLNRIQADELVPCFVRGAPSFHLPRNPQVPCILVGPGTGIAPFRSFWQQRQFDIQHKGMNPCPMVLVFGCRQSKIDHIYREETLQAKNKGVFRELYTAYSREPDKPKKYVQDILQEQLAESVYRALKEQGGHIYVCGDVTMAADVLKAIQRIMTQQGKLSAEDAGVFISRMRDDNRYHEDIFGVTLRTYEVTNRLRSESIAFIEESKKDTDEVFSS

Nitric oxide synthase 1 [3] = target: T1, Nitric oxide synthase 1; test: Inhibition of recombinant NOS1 assessed as citrulline formation
[4] = target: Nitric oxide synthase, inducible (Homo sapiens, UniProt P35228); test: Inhibition of NOS2
Sequence of Nitric oxide synthase, inducible (P35228 whole entry): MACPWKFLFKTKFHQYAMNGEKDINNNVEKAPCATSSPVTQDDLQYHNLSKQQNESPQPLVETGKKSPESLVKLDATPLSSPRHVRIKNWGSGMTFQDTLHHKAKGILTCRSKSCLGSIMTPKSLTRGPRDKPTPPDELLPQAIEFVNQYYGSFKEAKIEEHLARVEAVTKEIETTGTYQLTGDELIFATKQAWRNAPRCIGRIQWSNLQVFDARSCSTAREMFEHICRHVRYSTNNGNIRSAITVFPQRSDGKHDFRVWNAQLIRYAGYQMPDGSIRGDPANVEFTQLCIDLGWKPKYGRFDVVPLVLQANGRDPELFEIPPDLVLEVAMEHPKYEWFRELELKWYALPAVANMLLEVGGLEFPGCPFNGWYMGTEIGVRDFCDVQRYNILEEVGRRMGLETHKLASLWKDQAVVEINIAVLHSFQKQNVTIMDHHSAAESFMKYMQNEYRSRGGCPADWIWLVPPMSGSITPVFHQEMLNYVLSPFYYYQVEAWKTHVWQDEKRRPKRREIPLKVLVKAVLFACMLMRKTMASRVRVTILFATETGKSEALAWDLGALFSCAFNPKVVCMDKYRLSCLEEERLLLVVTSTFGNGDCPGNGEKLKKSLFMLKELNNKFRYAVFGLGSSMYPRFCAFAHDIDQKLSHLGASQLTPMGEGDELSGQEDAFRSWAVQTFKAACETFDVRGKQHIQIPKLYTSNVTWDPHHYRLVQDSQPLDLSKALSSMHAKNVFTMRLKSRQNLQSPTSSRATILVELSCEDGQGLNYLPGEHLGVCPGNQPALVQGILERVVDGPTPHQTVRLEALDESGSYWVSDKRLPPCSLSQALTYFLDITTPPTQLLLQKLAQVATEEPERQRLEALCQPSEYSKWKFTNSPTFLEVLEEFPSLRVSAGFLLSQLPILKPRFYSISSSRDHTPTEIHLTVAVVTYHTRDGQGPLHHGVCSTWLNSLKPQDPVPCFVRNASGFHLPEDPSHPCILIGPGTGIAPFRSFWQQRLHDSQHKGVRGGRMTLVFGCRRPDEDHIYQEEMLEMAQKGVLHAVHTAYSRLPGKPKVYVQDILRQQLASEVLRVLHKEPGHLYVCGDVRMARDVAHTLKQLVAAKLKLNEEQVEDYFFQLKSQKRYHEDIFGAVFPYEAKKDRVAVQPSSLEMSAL
Procedure, shortened: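 NOS-II source was lung homogenate (2500g supernatant) from male Wistar rats killed 6 h after iv LPS 10 mg/kg. Incubation ran 30 min at 37 °C, pH 7.6, with 10 µM L-arginine, 40 nM L-3H-arginine, cofactors and 0.75 mM NADPH, plus 10 mM EDTA to exclude NOS-I. Read-out was 3H-citrulline formed. Compounds were tested at 1 mM, or 0.1–1 mM for dose-response, in three experiments run in triplicate.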

[5] = target: Nitric oxide synthase, inducible (Rattus norvegicus) (UniProt Q06518); test: Inhibition of Wistar rat NOS2 assessed as enzyme activity at 0.5 mM by liquid scintillation counting relative to control in presence of EDTA; set-up: scale not given: the % may be the effect or the level left
Procedure, shortened: (§1)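 Lung homogenate (0.1 g/mL, pH 7.6 Tris with protease inhibitors, 2500g supernatant) from male Wistar rats given 10 mg/kg LPS iv in saline 6 h before. L-3H-arginine (40 nM, plus 10 µM L-arginine) to L-3H-citrulline conversion, 0.75 mM NADPH, 30 min at 37 °C, 10 mM EDTA. Compound at 0.1, 0.5 or 1 mM. Three experiments in triplicate.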

[6] = target: Nitric oxide synthase, inducible (Rattus norvegicus) (UniProt Q06518); test: Inhibition of Wistar rat NOS2 assessed as enzyme activity at 0.1 mM by liquid scintillation counting relative to control in presence of EDTA; set-up: scale not given: the % may be the effect or the level left; procedure, shortened: as §1
[7] = target: Nitric oxide synthase, inducible (Rattus norvegicus) (UniProt Q06518); test: Inhibition of Wistar rat NOS2 assessed as L-[3H]citrulline formation by liquid scintillation counting relative to control in presence of EDTA; procedure, shortened: as §1
[8] = target: Nitric oxide synthase, inducible (Rattus norvegicus) (UniProt Q06518); test: Inhibition of Wistar rat NOS2 assessed as enzyme activity at 1 mM by liquid scintillation counting relative to control in presence of EDTA; set-up: scale not given: the % may be the effect or the level left; procedure, shortened: as §1

Sequence of Nitric oxide synthase, inducible (Rattus norvegicus) (Q06518 whole entry): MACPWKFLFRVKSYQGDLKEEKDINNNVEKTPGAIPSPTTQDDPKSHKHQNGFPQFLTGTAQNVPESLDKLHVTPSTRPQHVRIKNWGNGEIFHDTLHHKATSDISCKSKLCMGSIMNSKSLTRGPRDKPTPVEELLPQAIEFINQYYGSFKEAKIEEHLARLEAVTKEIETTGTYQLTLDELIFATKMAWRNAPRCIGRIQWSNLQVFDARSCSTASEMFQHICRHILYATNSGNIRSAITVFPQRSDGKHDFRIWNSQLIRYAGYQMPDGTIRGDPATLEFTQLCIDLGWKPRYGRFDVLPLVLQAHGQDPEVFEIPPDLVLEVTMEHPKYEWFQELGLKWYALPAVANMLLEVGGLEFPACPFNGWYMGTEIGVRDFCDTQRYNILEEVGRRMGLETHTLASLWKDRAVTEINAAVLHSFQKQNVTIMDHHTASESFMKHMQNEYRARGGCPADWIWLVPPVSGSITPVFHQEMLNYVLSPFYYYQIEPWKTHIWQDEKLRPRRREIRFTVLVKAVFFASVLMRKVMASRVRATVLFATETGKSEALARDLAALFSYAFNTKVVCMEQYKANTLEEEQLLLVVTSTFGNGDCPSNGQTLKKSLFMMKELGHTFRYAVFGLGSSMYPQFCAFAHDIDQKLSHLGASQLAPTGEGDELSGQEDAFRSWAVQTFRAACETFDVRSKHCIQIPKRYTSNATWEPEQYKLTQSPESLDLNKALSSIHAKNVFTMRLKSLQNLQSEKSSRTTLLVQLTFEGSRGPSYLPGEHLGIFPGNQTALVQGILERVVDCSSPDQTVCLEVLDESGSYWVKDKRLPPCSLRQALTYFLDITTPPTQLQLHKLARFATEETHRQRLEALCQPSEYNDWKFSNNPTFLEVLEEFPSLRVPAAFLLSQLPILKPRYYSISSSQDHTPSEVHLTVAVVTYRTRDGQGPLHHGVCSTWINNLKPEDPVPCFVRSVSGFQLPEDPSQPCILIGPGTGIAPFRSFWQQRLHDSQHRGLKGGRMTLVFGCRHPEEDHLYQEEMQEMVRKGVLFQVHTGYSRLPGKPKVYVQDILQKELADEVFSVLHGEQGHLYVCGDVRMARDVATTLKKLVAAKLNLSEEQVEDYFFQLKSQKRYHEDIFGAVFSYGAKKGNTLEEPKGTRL

inhibition [1] [%] | Structure (SMILES) | pIC50 (Nitric oxide synthase 1 [2]) | also measured
23 | O=C1CCCc2[nH]ncc21 | – | –
83 | Cc1n[nH]c2c(F)c(F)c(F)c(F)c12 | – | –
36 | Cn1cc2cccc([N+](=O)[O-])c2n1 | – | –
– | Clc1cccc2[nH]ncc12 | 4.36 | –
4 | Cc1n[nH]c2c1C(=O)CCC2 | – | –
20 | CC12CCC(C3C=NN=C31)C2(C)C (racemic) | – | –
– | Nc1cccc2cn[nH]c12 | – | pIC50 (Nitric oxide synthase 1 [3]): 3.94
– | O=c1[nH][nH]c2ccccc12 | – | pIC50 (Nitric oxide synthase 1 [3]): < 3.00
22 | Cc1n[nH]c2c1C(=O)CC(C)(C)C2 | – | –
– | Clc1ccc2[nH]ncc2c1 | 4.23 | –
– | Nc1ccc2[nH]ncc2c1 | – | pIC50 (Nitric oxide synthase 1 [3]): < 3.00
– | Ic1ccc2[nH]ncc2c1 | 4.43 | –
6 | Oc1n[nH]c2c(F)c(F)c(F)c(F)c12 | – | –
– | CCc1n[nH]c2ccccc12 | – | pIC50 (Nitric oxide synthase 1 [3]): 3.51
– | Brc1cccc2[nH]ncc12 | 5.62 | –
– | Brc1ccc2[nH]ncc2c1 | 4.14 | –
– | Clc1n[nH]c2ccccc12 | – | pIC50 (Nitric oxide synthase 1 [3]): 4.00

inhibition [1] [%] | Structure (SMILES) | pIC50 (Nitric oxide synthase 1 [2]) | also measured
– | Brc1cccc2cn[nH]c12 | 4.85 | –
– | Ic1cccc2[nH]ncc12 | 4.77 | –
– | Nc1ccc2cn[nH]c2c1 | – | pIC50 (Nitric oxide synthase 1 [3]): < 3.00
7 | Cn1nc2c([N+](=O)[O-])cccc2c1Br | – | –
– | Clc1ccc2cn[nH]c2c1 | 4.66 | –
– | Clc1cccc2cn[nH]c12 | 5.38 | –
– | Brc1ccc2cn[nH]c2c1 | 5.37 | –
– | O=[N+]([O-])c1cccc2[nH]ncc12 | 5.51 | –
– | O=[N+]([O-])c1ccc2c(Cl)n[nH]c2c1 | 3.80 | –
– | O=[N+]([O-])c1ccc2[nH]ncc2c1 | 4.33 | –
10 | Cn1nc(Br)c2cccc([N+](=O)[O-])c21 | – | –
2 | CC1(C)CC(=O)c2cn[nH]c2C1 | – | –
37 | Fc1c(F)c(F)c2c(-c3ccccc3)n[nH]c2c1F | – | –
21 | Fc1c(F)c(F)c2c(C(F)(F)F)n[nH]c2c1F | – | –
– | c1ccc2[nH]ncc2c1 [INDAZOLE] | – | pIC50 (Nitric oxide synthase 1 [3]): 3.75
– | O=[N+]([O-])c1ccc2cn[nH]c2c1 | 4.49 | –
25 | Cn1ncc2cccc([N+](=O)[O-])c21 | – | –

Structure (SMILES) | inhibition [1] [%] | pIC50 (Nitric oxide synthase 1 [2]) | also measured
O=[N+]([O-])c1cccc2c(Br)n[nH]c12 | 97 | 6.77 | pIC50 [4]: 6.54
Fc1c(F)c(F)c(-c2n[nH]c3c(F)c(F)c(F)c(F)c23)c(F)c1F | 80 | – | Activity [5]: 58%; Activity [6]: 90%; inhibition [7]: Dose-dependent effect; Activity [8]: 20%; pIC50 [4]: 3.40
O=[N+]([O-])c1cccc2cn[nH]c12 [7-NITROINDAZOLE] | 84 | – | pIC50 [4]: 5.24
